Test results taken from ChEMBL document CHEMBL1146071, “2,4-diaminopyrimidine derivatives as potent growth hormone secretagogue receptor antagonists” (J Med Chem, 2006).

Key:
[1] = AUC in Sprague-Dawley rat at 5 mg/kg, iv; format: ADME, organism-based, Plasma; parameters: dose 5 mg/kg, route intravenous; settings: Sprague-Dawley, plasma
Procedure, shortened: (§1)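 Rats dosed at 5 mg/kg: iv for AUC (µg·h/mL), clearance (L/h·kg) and Cmax (µg/mL); oral for bioavailability unless stated otherwise. Brain (µg/g) and plasma levels taken at 1 and 8 h. Mean of n = 3.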

[2] = target: T1, Growth hormone secretagogue receptor type 1 (Homo sapiens, UniProt Q92847); experiment: Displacement of [125I]ghrelin from human GHS receptor expressed in CHOK cells; format: cell-based
Procedure, shortened: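 Membranes from CHO-K cells expressing human ghrelin receptor, prepared by sonication and a 60000g spin. Filtered onto PEI-soaked GF/C, washed cold, scintillation counted; percent inhibition, sigmoidal fit for IC50.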

[3] = Oral bioavailability in Sprague-Dawley rat at 5 mg/kg; format: ADME, organism-based; settings: in vivo; procedure, shortened: as §1
[4] = target: T1, Growth hormone secretagogue receptor type 1; experiment: Antagonist activity at human GHS receptor by inhibition of ghrelin-induced intracellular calcium flux in CHOK cells; format: functional, cell-based
Procedure, shortened: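 CHO-K cells stably expressing human GHS-R, grown in Ultra-CHO medium with 1% dialyzed FCS and 400 µg/mL G418, plated to confluency overnight. Loaded with Fluo-4 AM plus probenecid for 1-3 h in the dark at RT, then washed. On FLIPR (ex 488/em 520 nm), compound added first and read 3 min, then ghrelin added and read another 3 min. Duplicate or triplicate wells; sigmoidal fit for IC50.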

[5] = Half life in Sprague-Dawley rat at 5 mg/kg; format: ADME, organism-based; parameters: dose 5 mg/kg; settings: in vivo; procedure, shortened: as §1
[6] = Plasma clearance in Sprague-Dawley rat at 5 mg/kg, iv; format: ADME, organism-based; parameters: dose 5 mg/kg, route intravenous; procedure, shortened: as §1
[7] = Plasma concentration in Sprague-Dawley rat at 5 mg/kg after 8 hrs; format: ADME, organism-based; parameters: dose 5 mg/kg; procedure, shortened: as §1
[8] = Concentration in Sprague-Dawley rat brain at 5 mg/kg after 8 hrs; format: ADME, organism-based; parameters: dose 5 mg/kg; settings: read-out: Ct; procedure, shortened: as §1
[9] = Concentration in Sprague-Dawley rat brain at 5 mg/kg after 1 hr; format: ADME, organism-based; parameters: dose 5 mg/kg; settings: read-out: Ct; procedure, shortened: as §1
[10] = Plasma concentration in Sprague-Dawley rat at 5 mg/kg after 1 hr; format: ADME, organism-based; parameters: dose 5 mg/kg; procedure, shortened: as §1
[11] = Cmax in Sprague-Dawley rat at 5 mg/kg, iv; format: ADME, organism-based; parameters: dose 5 mg/kg, route intravenous; settings: in vivo; procedure, shortened: as §1

T1 sequence (Q92847 whole entry): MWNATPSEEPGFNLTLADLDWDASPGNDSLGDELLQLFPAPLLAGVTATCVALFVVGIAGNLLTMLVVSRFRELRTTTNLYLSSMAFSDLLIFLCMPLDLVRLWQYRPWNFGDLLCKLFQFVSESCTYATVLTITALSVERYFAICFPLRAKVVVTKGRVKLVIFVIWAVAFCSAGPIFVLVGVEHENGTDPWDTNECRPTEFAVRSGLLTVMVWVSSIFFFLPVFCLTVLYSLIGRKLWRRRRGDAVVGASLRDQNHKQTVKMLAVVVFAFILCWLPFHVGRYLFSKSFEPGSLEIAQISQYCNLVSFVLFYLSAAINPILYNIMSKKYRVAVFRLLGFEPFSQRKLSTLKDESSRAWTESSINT

| IC50 [2] | IC50 [4] | other results | SMILES |
| --- | --- | --- | --- |
| 310 nM | 1380 nM | AUC [1]: 2200 ng·h/mL; bioavailability [3]: 76%; half-life [5]: 5.2 h; clearance [6]: 30 mL/min/kg; concentration at 8 h [7]: 110 ng/mL; concentration at 8 h [8]: 600 ng/g; concentration at 1 h [9]: 2740 ng/g; concentration at 1 h [10]: 250 ng/mL; Cmax [11]: 170 ng/mL | CCc1nc(N)nc(N)c1-c1ccc(NCc2ccc(Cl)cc2)cc1 |
| 1.5 nM | 3.6 nM | – | Nc1nc(N)c(-c2ccc(NCc3ccnc(Cl)c3)cc2)c(COCc2ccccc2)n1 |
| 9.8 nM | 120 nM | – | CCc1nc(N)nc(N)c1-c1ccc(CNc2ccc(S(C)(=O)=O)cc2)cc1 |
| 2.8 nM | 19 nM | – | N#Cc1ccc(CNc2ccc(-c3c(N)nc(N)nc3COCc3ccccc3)cc2)cc1 |
| 67 nM | 700 nM | – | CC(C)(C)CNc1ccc(-c2c(N)nc(N)nc2COCc2ccccc2)cc1 |
| 9.2 nM | 190 nM | – | CCc1nc(N)nc(N)c1-c1ccc(CNc2ccc([N+](=O)[O-])cc2)cc1 |
| 2.9 nM | 97 nM | – | Nc1nc(N)c(-c2ccc(NCc3ccc(C(F)(F)F)cc3)cc2)c(COCc2ccccc2)n1 |
| 7.7 nM | 90 nM | – | COc1ccc(CNc2ccc(-c3c(N)nc(N)nc3COCc3ccccc3)cc2)cc1 |
| 160 nM | 780 nM | – | CCc1nc(N)nc(N)c1-c1ccc(NCc2ccc(C#N)cc2)cc1 |
| 290 nM | 790 nM | – | CCc1nc(N)nc(N)c1-c1ccc(NCc2csc(Cl)c2)cc1 |
| 3.7 nM | 32 nM | AUC [1]: 2700 ng·h/mL; bioavailability [3]: 53%; half-life [5]: 3.8 h; clearance [6]: 16.5 mL/min/kg; concentration at 1 h [9]: 40 ng/g; concentration at 1 h [10]: 1280 ng/mL; Cmax [11]: 430 ng/mL | CCc1nc(N)nc(N)c1-c1ccc(N(C)Cc2ccc(S(C)(=O)=O)cc2)cc1 |
| 6.3 nM | 170 nM | – | Nc1nc(N)c(-c2ccc(NCc3csc(Cl)c3)cc2)c(COCc2ccccc2)n1 |
| 6.9 nM | 48 nM | – | CS(=O)(=O)c1ccc(COc2ccc(-c3c(N)nc(N)nc3COCc3ccccc3)cc2)cc1 |
| 83 nM | 3610 nM | – | N#Cc1ccc(COc2ccc(-c3c(N)nc(N)nc3COCc3ccccc3)cc2)cc1 |
| 50 nM | 980 nM | – | Nc1nc(N)c(-c2ccc(NCc3ccccc3)cc2)c(COCc2ccccc2)n1 |
| 110 nM | 220 nM | – | CCc1nc(N)nc(N)c1-c1ccc(NCc2ccnc(Cl)c2)cc1 |
| 130 nM | 780 nM | – | Nc1nc(N)c(-c2ccc(NCc3cnc4ccccc4c3)cc2)c(COCc2ccccc2)n1 |
